Activity calls are given as the source filed them. No cut-off for these calls is given here.
Key:
Plasmodium falciparum = experiment: Antiparasitic activity against Plasmodium falciparum W2 after 48 hrs by YOYO-1 probe-based flow cytometry; assay type: functional; details: W2, 48 h
Rhodesain = Rhodesain (Trypanosoma brucei rhodesiense, UniProt Q95PM0); experiment: Inhibition of recombinant Trypanosoma brucei rhodesiense rhodesain expressed in Pichia pastoris using Cbz-Phe-Arg-AMC as substrate after 30 min by fluorescence assay
Method in brief: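 Recombinant rhodesain with fluorogenic Cbz-Phe-Arg-AMC substrate. Compounds were first screened at a fixed 50 µM, with DMSO as negative control and an irreversible clan CA cysteine-protease inhibitor as positive control. Continuous assays at seven inhibitor concentrations, from minimally to fully inhibitory, gave kinac (min-1) and Ki, with k2nd = kinac/Ki (M-1 min-1).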

Procathepsin L [1] = target: T1, Procathepsin L (Homo sapiens, UniProt P07711); experiment: Inhibition of human cathepsin L assessed as first order rate constant using Cbz-Phe-Arg-AMC as substrate after 10 mins by fluorescence assay
Target sequence in this assay (P07711 114-333 limits assumed): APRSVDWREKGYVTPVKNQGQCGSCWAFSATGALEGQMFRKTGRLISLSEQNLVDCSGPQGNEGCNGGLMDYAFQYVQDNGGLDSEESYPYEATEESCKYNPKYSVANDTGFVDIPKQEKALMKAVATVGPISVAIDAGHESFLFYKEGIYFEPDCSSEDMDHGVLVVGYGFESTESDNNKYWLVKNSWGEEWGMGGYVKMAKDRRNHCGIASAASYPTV

[2] = system: Trypanosoma brucei brucei; experiment: Antiparasitic activity against bloodstream form of Trypanosoma brucei brucei 449 after 24 hrs by ATPlite assay; assay type: functional; details: Trypanosoma brucei, 449, 24 h
Falcipain 2 = target: T2, Falcipain 2 (Plasmodium falciparum, UniProt Q9N6S8); experiment: Inhibition of recombinant Plasmodium falciparum falcipain-2 expressed in Escherichia coli M15(pREP4) using Cbz-Phe-Arg-AMC as substrate by fluorescence assay
T2 sequence (Q9N6S8 whole entry): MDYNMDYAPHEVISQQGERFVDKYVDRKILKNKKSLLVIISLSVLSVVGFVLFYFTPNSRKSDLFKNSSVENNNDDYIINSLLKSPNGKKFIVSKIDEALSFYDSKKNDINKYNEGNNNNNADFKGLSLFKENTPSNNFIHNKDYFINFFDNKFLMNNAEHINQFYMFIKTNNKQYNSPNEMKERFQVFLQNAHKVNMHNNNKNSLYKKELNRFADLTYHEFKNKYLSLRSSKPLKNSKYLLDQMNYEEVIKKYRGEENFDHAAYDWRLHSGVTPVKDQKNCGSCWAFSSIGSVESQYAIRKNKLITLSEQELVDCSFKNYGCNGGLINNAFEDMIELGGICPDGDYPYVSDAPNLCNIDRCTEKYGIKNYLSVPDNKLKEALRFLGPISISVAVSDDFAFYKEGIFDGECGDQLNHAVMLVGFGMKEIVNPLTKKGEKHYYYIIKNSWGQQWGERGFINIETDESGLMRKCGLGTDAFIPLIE

Procathepsin L [3] = target: T1, Procathepsin L; experiment: Inhibition of human cathepsin L assessed as second order rate constant using Cbz-Phe-Arg-AMC as substrate after 10 mins by fluorescence assay
Target sequence in this assay (P07711 114-333 limits assumed): as the sequence (P07711 114-333 limits assumed) above

[4] = target: Rhodesain (Trypanosoma brucei rhodesiense) (UniProt Q95PM0); experiment: Inhibition of recombinant Trypanosoma brucei rhodesiense rhodesain expressed in Pichia pastoris assessed as first order rate constant using Cbz-Phe-Arg-AMC as substrate after 30 mins by fluorescence assay
Method in brief: (§1)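 Recombinant rhodesain with fluorogenic substrate Cbz-Phe-Arg-AMC. Preliminary screen at a fixed inhibitor concentration of 50 µM. Equal volume of DMSO served as negative control and E-64 as irreversible positive control. Active compounds went on to continuous assays at seven concentrations, from minimally to fully inhibitory, giving kinac (min-1), Ki (nM) and k2nd = kinac/Ki (M-1 min-1).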

Procathepsin L [5] = target: T1, Procathepsin L; experiment: Inhibition of human cathepsin L using Cbz-Phe-Arg-AMC as substrate after 10 mins by fluorescence assay
Target sequence in this assay (P07711 whole entry): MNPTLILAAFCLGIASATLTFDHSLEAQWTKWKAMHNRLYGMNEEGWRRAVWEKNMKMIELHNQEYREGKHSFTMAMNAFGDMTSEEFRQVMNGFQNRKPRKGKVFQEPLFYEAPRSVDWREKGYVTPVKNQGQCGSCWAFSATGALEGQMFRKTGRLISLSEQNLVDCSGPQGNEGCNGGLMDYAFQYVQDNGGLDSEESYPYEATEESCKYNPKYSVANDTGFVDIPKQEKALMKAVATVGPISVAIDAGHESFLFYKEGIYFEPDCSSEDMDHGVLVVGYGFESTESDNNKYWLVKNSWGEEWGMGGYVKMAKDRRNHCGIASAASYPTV

[6] = system: Trypanosoma brucei brucei; experiment: Antiparasitic activity against bloodstream form of Trypanosoma brucei brucei 449 after 48 hrs by ATPlite assay; assay type: functional; details: Trypanosoma brucei, 449, 48 h
[7] = target: Rhodesain (Trypanosoma brucei rhodesiense) (UniProt Q95PM0); experiment: Inhibition of recombinant Trypanosoma brucei rhodesiense rhodesain expressed in Pichia pastoris assessed as second order rate constant using Cbz-Phe-Arg-AMC as substrate after 30 mins by fluorescence assay; method in brief: as §1
[8] = Cytotoxicity against human HeLa cells assessed as decrease in cell viability after 48 hrs by MTT assay; assay type: cell-based
[9] = Selectivity index, ratio of CC50 for human HeLa cells to EC50 for Trypanosoma brucei brucei 449 for 48 hrs; assay type: toxicity, cell-based; details: read-out: Ratio CC50/EC50
[10] = system: Trypanosoma brucei brucei; experiment: Effect on glutathione level in blood stream of Trypanosoma brucei brucei at 3 uM after 24 hrs by HPLC analysis; assay type: functional
Method in brief: (§2)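 Bloodstream-form T. brucei were seeded at 1 x10^5 cells/ml and treated for 24 h, with untreated cells as control. Free thiols (GSH, T(SH)2), and free thiols plus disulfides (GSSG, TS2), were labelled with monobromobimane and quantified by HPLC. Values are mean ± SD of three independent experiments.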

[11] = system: Trypanosoma brucei brucei; experiment: Inhibition of trypanothione synthetase in blood stream of Trypanosoma brucei brucei assessed as cellular content of free trypanothione after 24 hrs by HPLC analysis; method in brief: as §2
[12] = system: Trypanosoma brucei brucei; experiment: Effect on protein bound glutathione level in blood stream of Trypanosoma brucei brucei; assay type: functional
[13] = system: Trypanosoma brucei brucei; experiment: Inhibition of trypanothione synthetase in blood stream of Trypanosoma brucei brucei assessed as cellular content of free trypanothione at 3 uM after 24 hrs by HPLC analysis (reference value: 340 uM); method in brief: as §2
[14] = target: Rhodesain (Trypanosoma brucei rhodesiense) (UniProt Q95PM0); experiment: Inhibition of recombinant Trypanosoma brucei rhodesiense rhodesain expressed in Pichia pastoris using Cbz-Phe-Arg-AMC as substrate at 50 uM after 30 mins by fluorescence assay; method in brief: as §1

Chain of Rhodesain (Q95PM0 whole entry): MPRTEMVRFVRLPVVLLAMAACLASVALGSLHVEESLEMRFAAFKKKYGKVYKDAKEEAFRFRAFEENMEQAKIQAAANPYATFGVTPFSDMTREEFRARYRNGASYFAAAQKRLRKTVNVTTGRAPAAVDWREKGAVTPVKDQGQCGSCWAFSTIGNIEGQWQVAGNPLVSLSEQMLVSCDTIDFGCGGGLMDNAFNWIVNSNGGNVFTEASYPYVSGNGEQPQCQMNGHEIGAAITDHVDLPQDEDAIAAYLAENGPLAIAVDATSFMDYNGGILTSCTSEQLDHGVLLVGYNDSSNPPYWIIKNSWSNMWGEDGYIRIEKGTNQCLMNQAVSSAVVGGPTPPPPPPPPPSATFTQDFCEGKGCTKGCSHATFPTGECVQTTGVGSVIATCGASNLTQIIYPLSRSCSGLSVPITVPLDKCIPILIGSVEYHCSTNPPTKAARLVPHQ
Chain of Rhodesain (Trypanosoma brucei rhodesiense) (Q95PM0 1-450): as the sequence (Q95PM0 whole entry) above

Row | Structure (SMILES) | EC50 (Plasmodium falciparum) | Ki (Rhodesain) | Kinact (Procathepsin L [1]) | EC50 [2] | IC50 (Falcipain 2) | K (Procathepsin L [3]) | Kinact [4] | Ki (Procathepsin L [5]) | EC50 [6] | K [7] | CC50 at 48 h [8] | selectivity ratio at 48 h [9] | Activity [10] | inhibition [11] | Activity [12] | Activity [13] | inhibition [14]
1 | O=C(N[C@@H](Cc1ccccc1)C(=O)N[C@H](/C=C/S(=O)(=O)c1ccccc1)CCc1ccccc1)OCc1ccccc1 | > 10 µM | 5 nM | 0.0014 min⁻¹ | 23.7 µM | 7.33 µM | 4.4 ×10³ /M/min | 0.0033 min⁻¹ | 290 nM | 18.5 µM | 663 ×10³ /M/min |  |  |  |  |  |  | 
2 | CC(=O)/C=C/[C@H](CCc1ccccc1)NC(=O)[C@H](CC(C)C)NC(=O)OCc1ccccc1 | 3.16 µM | 0.5 nM | 0.0013 min⁻¹ | 3.85 µM | 0.25 µM | 13 ×10³ /M/min | 0.0016 min⁻¹ | 110 nM | 3.2 µM | 3800 ×10³ /M/min | 9.58 µM | 3 |  |  |  |  | 
3 | CC(=O)/C=C/[C@H](CCc1ccccc1)NC(=O)[C@H](CC(C)C)NC(=O)OCc1ccc([N+](=O)[O-])cc1 | 2.74 µM | 0.9 nM | 0.0026 min⁻¹ | 3.23 µM | 0.11 µM | 739 ×10³ /M/min | 0.0027 min⁻¹ | 3.5 nM | 2.48 µM | 2970 ×10³ /M/min | 8.2 µM | 3.3 |  |  |  |  | 
4 | CC(C)C[C@H](NC(=O)OCc1ccc([N+](=O)[O-])cc1)C(=O)N[C@H](/C=C/S(=O)(=O)c1ccccc1)CCc1ccccc1 | 2.31 µM | 14 nM | 0.005 min⁻¹ |  | 1.32 µM | 22 ×10³ /M/min | 0.0043 min⁻¹ | 250 nM |  | 304 ×10³ /M/min |  |  |  |  |  |  | 
5 | N#C/C=C/[C@H](CCc1ccccc1)NC(=O)[C@H](Cc1ccccc1)NC(=O)OCc1ccccc1 | > 10 µM | 46 nM | 0.0022 min⁻¹ |  | > 50 µM | 9.3 ×10³ /M/min | 0.0005 min⁻¹ | 240 nM |  | 12 ×10³ /M/min |  |  |  |  |  |  | 
6 | CC(=O)/C=C/[C@H](CCc1ccccc1)NC(=O)[C@H](Cc1ccccc1)NC(=O)OCc1ccc([N+](=O)[O-])cc1 | 7.18 µM | 0.074 nM | 0.0016 min⁻¹ | 6.05 µM | 0.78 µM | 737 ×10³ /M/min | 0.0017 min⁻¹ | 2.2 nM | 4.98 µM | 24400 ×10³ /M/min |  |  |  |  |  |  | 
7 | N=C(NCCCCCCNC(=N)NC(=N)Nc1ccc(Cl)cc1)NC(=N)Nc1ccc(Cl)cc1 [CHLORHEXIDINE] |  |  |  | 0.67 µM |  |  |  |  | 0.53 µM |  |  |  |  |  |  |  | 
8 | N#C/C=C/[C@H](CCc1ccccc1)NC(=O)[C@H](Cc1ccccc1)NC(=O)OCc1ccc([N+](=O)[O-])cc1 | > 10 µM | 1740 nM |  |  | > 50 µM |  | 0.0004 min⁻¹ |  |  | 0.26 ×10³ /M/min |  |  |  |  |  |  | 
9 | CC(C)C[C@H](NC(=O)OCc1ccccc1)C(=O)N[C@H](/C=C/C#N)CCc1ccccc1 | > 10 µM | 53 nM | 0.0012 min⁻¹ |  | > 50 µM | 3.8 ×10³ /M/min | 0.001 min⁻¹ | 330 nM |  | 19 ×10³ /M/min |  |  |  |  |  |  | 
10 | CC(C)C[C@H](NC(=O)OCc1ccccc1)C(=O)N[C@H](/C=C/S(=O)(=O)c1ccccc1)CCc1ccccc1 | 1.53 µM | 9.1 nM | 0.0009 min⁻¹ | 2.5 µM | 0.78 µM | 1570 ×10³ /M/min | 0.0028 min⁻¹ | 0.61 nM | 2.62 µM | 342 ×10³ /M/min | 12.2 µM | 4.6 |  |  |  |  | 
11 | CCN(CC)CCCC(C)Nc1ccnc2cc(Cl)ccc12 (stereo unspecified) [CHLOROQUINE] | 0.057 µM |  |  |  |  |  |  |  |  |  |  |  |  |  |  |  | 
12 | CC(=O)/C=C/[C@H](CCc1ccccc1)NC(=O)[C@H](Cc1ccccc1)NC(=O)OCc1ccccc1 | 7.03 µM | 0.038 nM | 0.002 min⁻¹ | 3.18 µM | 3.01 µM | 5750 ×10³ /M/min | 0.00255 min⁻¹ | 0.4 nM | 2.97 µM | 67000 ×10³ /M/min | 7.9 µM | 2.6 | Dose-dependent effect | Dose-dependent effect | inactive | 160 µM | 
13 | COC(=O)/C=C/[C@H](CCc1ccccc1)NC(=O)[C@H](CC(C)C)NC(=O)OCc1ccc([N+](=O)[O-])cc1 | 3.97 µM | 17 nM | 0.0014 min⁻¹ |  | 9.63 µM | 35 ×10³ /M/min | 0.0023 min⁻¹ | 41 nM |  | 152 ×10³ /M/min |  |  |  |  |  |  | 
14 | COC(=O)/C=C/[C@H](CCc1ccccc1)NC(=O)[C@H](CC(C)C)NC(=O)OCc1ccccc1 | 4.4 µM | 7.5 nM | 0.0032 min⁻¹ | 6.08 µM | 9.53 µM | 81 ×10³ /M/min | 0.0038 min⁻¹ | 40 nM | 5.02 µM | 509 ×10³ /M/min |  |  |  |  |  |  | 
15 | O=C(N[C@@H](Cc1ccccc1)C(=O)N[C@H](/C=C/S(=O)(=O)c1ccccc1)CCc1ccccc1)OCc1ccc([N+](=O)[O-])cc1 | > 10 µM | 7.2 nM | 0.003 min⁻¹ | 5.48 µM | > 50 µM | 65 ×10³ /M/min | 0.0024 min⁻¹ | 45 nM | 4.07 µM | 334 ×10³ /M/min |  |  |  |  |  |  | 
16 | CC(C)C[C@H](NC(=O)OCc1ccc([N+](=O)[O-])cc1)C(=O)N[C@H](/C=C/C#N)CCc1ccccc1 | > 10 µM |  |  |  | > 50 µM |  |  |  |  |  |  |  |  |  |  |  | inactive
17 | COC(=O)/C=C/[C@H](CCc1ccccc1)NC(=O)[C@H](Cc1ccccc1)NC(=O)OCc1ccccc1 | > 10 µM | 2 nM | 0.004 min⁻¹ | 12.9 µM | > 50 µM | 153 ×10³ /M/min | 0.0018 min⁻¹ | 27 nM | 8.28 µM | 919 ×10³ /M/min |  |  |  |  |  |  | 
18 | CC(C)C[C@H](NC(=O)[C@H]1O[C@@H]1C(=O)O)C(=O)NCCCCN=C(N)N [E-64] |  | 35 nM | 0.0032 min⁻¹ |  | 0.25 µM | 110 ×10³ /M/min | 0.009 min⁻¹ | 30 nM |  | 261 ×10³ /M/min |  |  |  |  |  |  | 
19 | COC(=O)/C=C/[C@H](CCc1ccccc1)NC(=O)[C@H](Cc1ccccc1)NC(=O)OCc1ccc([N+](=O)[O-])cc1 | > 10 µM | 3.6 nM | 0.0016 min⁻¹ | 97.2 µM | > 50 µM | 64 ×10³ /M/min | 0.0012 min⁻¹ | 25 nM |  | 347 ×10³ /M/min |  |  |  |  |  |  | 
